Experimental data pooled from the literature.
Cell line: HeLa
Effect on: cell growth or viability

C[C@]12C=CC(=O)C[C@@H]1CC[C@@H]1[C@@H]2C(=O)C[C@@]2(C)[C@H]1CC[C@]2(C)O — IC50 (MTT; 24 h): 19200 nM
N.N.[Cl][Pt][Cl] — IC50 (72 h): 0.22 µg/mL
N.N.[Cl][Pt][Cl] — IC50 (MTT; 48 h): 17000 nM
CC[C@@]1(OC(=O)[C@@H](N)Cc2ccccc2)C(=O)OCc2c1cc1n(c2=O)Cc2cc3cc4c(cc3nc2-1)OCO4 — IC50 (MTT): 64 nM
N#Cc1ccc(NC(=S)NN=Cc2ccc(O)cc2)cc1 — IC50 (72 h): 91 µg/mL
COc1cc(C(=O)c2cc3c(-c4ccccc4)c(O)ccc3o2)cc(OC)c1OC — IC50: 31000 nM
Nc1cc(Br)c(Br)cc1N — IC50 (72 h): 20000 nM
CC[C@@]1(OC(=O)[C@@H](N)CCSC)C(=O)OCc2c1cc1n(c2=O)Cc2cc3cc4c(cc3nc2-1)OCO4 — IC50 (MTT): 95 nM
O=C(Cc1ccc2ccccc2c1)N[C@H](Cc1ccccc1)C(=O)N[C@@H](Cc1ccccc1)C(=O)N[C@@H](Cc1ccc(OP(=O)(O)O)cc1)C(=O)O — IC50 (MTT; 48 h): > 500000 nM
N#Cc1ccc(NC(=S)NN=Cc2ccc(F)cc2)cc1 — IC50 (72 h): 68 µg/mL
CC[C@@]1(OC(=O)CN)C(=O)OCc2c1cc1n(c2=O)Cc2cc3cc4c(cc3nc2-1)OCO4 — IC50 (MTT): 42 nM
COc1c2c(cc3c1OCO3)[C@]13C=C[C@H](OC)C[C@@H]1[N@](C2)C[C@H]3OC(=O)c1ccco1 — IC50 (WST-1; 48 h): > 10000 nM
N#Cc1ccc(NC(=S)NN=Cc2ccccc2)cc1 — IC50 (72 h): 67 µg/mL
CC[C@@]1(OC(=O)[C@@H](N)CCCCN)C(=O)OCc2c1cc1n(c2=O)Cc2cc3cc4c(cc3nc2-1)OCO4 — IC50 (MTT): 24 nM
CC(C)[C@]12O[C@H]1[C@@H]1O[C@]13[C@]1(O[C@H]1C[C@H]1C4=C(CC[C@@]13C)C(=O)OC4)[C@@H]2O — IC50 (thymidine uptake; 24 h): 12 nM
CC[C@@]1(OC(=O)C(C)c2cccc(C(=O)c3ccccc3)c2)C(=O)OCc2c1cc1n(c2=O)Cc2cc3cc4c(cc3nc2-1)OCO4 (stereo partly shown) — IC50 (MTT): 270 nM
CC[C@H](C)[C@@H]([C@@H](CC(=O)N1CCC[C@H]1[C@H](OC)[C@@H](C)C(=O)N[C@H](C)[C@@H](O)c1ccccc1)OC)N(C)C(=O)[C@@H](NC(=O)[C@H](C(C)C)N(C)C(=O)OCc1ccc(NC(=O)[C@H](CCCNC(N)=O)NC(=O)[C@@H](NC(=O)CCCCCN2C(=O)CC(SCCC(=O)N[C@@H](Cc3cn(CCOCCNCCCCCCOc4cc(OCCCc5c(C)n[nH]c5C)cc(C(=O)O)c4)nn3)C(=O)NCCCCCC(=O)NCCCC[C@H](NC(=O)N[C@@H](CCC(=O)O)C(=O)O)C(=O)O)C2=O)C(C)C)cc1)C(C)C (stereo partly shown) — IC50 (MTT): 372 nM
CC[C@H](C)[C@H](N)C(=O)O[C@]1(CC)C(=O)OCc2c1cc1n(c2=O)Cc2cc3cc4c(cc3nc2-1)OCO4 — IC50 (MTT): 124 nM
N.N.[Cl][Pt][Cl] — IC50 (MTT; 24 h): 2330 nM
